The values below come from ChEMBL document CHEMBL1148614, “Synthesis and evaluation of 2-anilino-3-phenylsulfonyl-6-methylpyridines as corticotropin-releasing factor1 receptor ligands” (Bioorg Med Chem Lett, 2006).

For data set [1], the target named is T1, Corticotropin-releasing factor receptor 1 (Rattus norvegicus, UniProt P35353).
T1 sequence (P35353 whole entry): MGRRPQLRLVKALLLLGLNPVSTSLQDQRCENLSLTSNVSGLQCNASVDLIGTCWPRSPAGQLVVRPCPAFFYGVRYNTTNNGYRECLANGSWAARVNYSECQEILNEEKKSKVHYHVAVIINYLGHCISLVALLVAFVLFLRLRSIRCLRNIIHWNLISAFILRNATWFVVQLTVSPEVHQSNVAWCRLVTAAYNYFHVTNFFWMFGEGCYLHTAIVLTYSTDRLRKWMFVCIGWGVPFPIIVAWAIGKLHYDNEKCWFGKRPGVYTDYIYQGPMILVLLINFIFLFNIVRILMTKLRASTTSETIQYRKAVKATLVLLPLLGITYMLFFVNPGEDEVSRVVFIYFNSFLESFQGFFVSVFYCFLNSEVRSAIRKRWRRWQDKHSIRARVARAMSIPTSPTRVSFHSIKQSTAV
The data set can be described thus: Displacement of [125I]Tyr-o-CRF from CRF1 receptor in rat frontal cortex homogenates. Type of data set: tissue-based. For orientation: Displacement assays read how much labelled ligand stays bound in the presence of the test substance.

Data set [2] can be described thus: Bioavailability in Sprague-Dawley rat at 2.0 mg/kg, po. As to conditions: in vivo. Type of data set: ADME, organism-based. In short, it runs like this: (§1)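 Cassette dosing in Sprague–Dawley rats (n = 3 per route). Oral dose 2 mg/kg, with plasma sampled at 0, 0.5, 1, 2, 4, 6, 8 and 24 h. Plasma drug levels measured by LC/MS/MS.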
Data set [3] in a line: AUC in Sprague-Dawley rat at 2.0 mg/kg, po. Type of data set: ADME, organism-based. Details: dose 2 mg/kg, route oral. As to conditions: plasma. In short, it runs like this: as §1
Data set [4] is described as follows: Clearance in Sprague-Dawley rat at 0.5 mg/kg, iv. Type of data set: ADME, organism-based. Details: dose 0.5 mg/kg, route intravenous. As to conditions: in vivo.
A short description of data set [5]: Cmax in Sprague-Dawley rat at 2.0 mg/kg, po. Type of data set: ADME, organism-based. On the set-up: dose 2 mg/kg, route oral. The settings on record: in vivo. In short, it runs like this:
as §1

Data set [6] is described as follows: Half life in Sprague-Dawley rat at 0.5 mg/kg, iv. Type of data set: ADME, organism-based. Details: dose 0.5 mg/kg, route intravenous. The settings on record: in vivo.
Data set [7] has as its system Rattus norvegicus. The data set can be described thus: Volume of distribution in Sprague-Dawley rat at 0.5 mg/kg, iv. On the set-up: dose 0.5 mg/kg, route intravenous. Type of data set: ADME, organism-based. The settings on record: in vivo.

Structures are written as SMILES. Some results are limits rather than exact numbers.

For orientation: Ki means the equilibrium dissociation constant of an inhibitor or competing ligand from its target. A low value points to a stronger hold on the target. In data set [1], `COc1cccc(S(=O)(=O)c2ccc(C)nc2Nc2c(C)cc(C)cc2C)c1` displayed a Ki of 249 nM.
In data set [1], `Cc1cc(C)c(Nc2nc(C)ccc2S(=O)(=O)c2cccc(OCc3ccccc3)c2)c(C)c1` came in with a Ki of 132 nM.
The compound `COc1cc(COc2ccc(S(=O)(=O)c3ccc(C)nc3Nc3c(C)cc(C)cc3C)cc2)cc(OC)c1` came in with a Ki in data set [1] of 34 nM.
The same measure, in the same setting: for `Cc1cc(C)c(Nc2nc(C)ccc2S(=O)(=O)c2ccc(OC(F)(F)F)cc2)c(C)c1` the value was 268 nM; for `Cc1cc(C)c(Nc2nc(C)ccc2S(=O)(=O)c2ccc(OCCCCC#N)cc2)c(C)c1`, 395 nM.
On the same count and under the same terms, for `Cc1cc(C)c(Nc2nc(C)ccc2S(=O)(=O)c2ccc(CO)cc2)c(C)c1` the value was 1080 nM; for `Cc1ccc(S(=O)(=O)c2c(C)cc(C)nc2Nc2c(C)cc(C)cc2C)cc1`, 1780 nM; for `COc1ccc(S(=O)(=O)c2ccc(C)nc2Nc2c(C)cc(C)cc2C)cc1`, 198 nM.
In data set [1], `C=CCOc1ccc(S(=O)(=O)c2ccc(C)nc2Nc2c(C)cc(C)cc2C)cc1` had a Ki of 119 nM.
As for `Cc1cccc(S(=O)(=O)c2c(C)cc(C)nc2Nc2c(C)cc(C)cc2C)c1`, the Ki in data set [1] was found to be 5170 nM.
One may read the bioavailability as the share of a dose that reaches the circulation, judged against a reference dose that is usually intravenous. Read a high bioavailability as good availability. What is called AUC is the area under the concentration-time curve, a measure of exposure. A lower AUC goes with less exposure. Broadly, the clearance is the rate of elimination divided by the concentration. High values mean efficient removal, low ones inefficient removal. What is called Cmax is the peak of the concentration-time curve. Broadly, the half-life is the time in which the quantity being followed falls by half. A low value points to fast loss. What is called Vss is a proportionality between amount in the body and measured concentration, not a real space. As for `CCc1ccc(S(=O)(=O)c2ccc(C)nc2Nc2c(C)cc(C)cc2C)cc1`, the bioavailability in data set [2] came to 35%. The same compound came in with an AUC in data set [3] of 0.347 µM·h. In data set [1], the Ki stood at 52 nM. In data set [4], the clearance was 86.7 mL/min/kg. Moreover, in data set [5], the highest concentration (Cmax) is 72 nM. In data set [6], this compound had a half-life of 306 min. The Vss in data set [7] was 25 L/kg.
In turn, `Cc1cc(C)c(Nc2nc(C)ccc2S(=O)(=O)c2ccc(OCc3cccc(C#N)c3)cc2)c(C)c1` yielded a Ki in data set [1] of 75 nM.
On the same count and under the same terms, for `COc1cccc(COc2ccc(S(=O)(=O)c3ccc(C)nc3Nc3c(C)cc(C)cc3C)cc2)c1` the value was 58 nM; for `Cc1cc(C)c(Nc2nc(C)ccc2S(=O)(=O)c2ccc(OCc3ccc(C#N)cc3)cc2)c(C)c1`, 157 nM; for `Cc1ccc(S(=O)(=O)c2ccc(C)nc2Nc2c(C)cc(C)cc2C)cc1`, 145 nM.
The same measure, in the same setting: to `Cc1cc(C)c(Nc2nc(C)ccc2S(=O)(=O)Cc2ccc(Cl)cc2)c(C)c1` belongs 857 nM; to `Cc1cc(C)c(Nc2nc(C)cc(C)c2S(=O)(=O)c2ccccc2C)c(C)c1`, over 10000 nM.
Still for that read-out and setting: to `Cc1cc(C)c(Nc2nc(C)ccc2S(=O)(=O)c2ccc(OCCCC#N)cc2)c(C)c1` belongs 635 nM.
Take `COc1ccccc1COc1ccc(S(=O)(=O)c2ccc(C)nc2Nc2c(C)cc(C)cc2C)cc1`: the bioavailability in data set [2] was determined as 16%. For the same compound, the AUC in data set [3] turned out to be 0.176 µM·h. This compound had a Ki in data set [1] of 17 nM. In data set [4], the clearance is 58.3 mL/min/kg. In data set [5], this compound gave a Cmax of 48 nM. Also, in data set [6], the half-life was 210 min. This compound displayed a Vss in data set [7] of 8 L/kg.
Take `Cc1cc(C)c(Nc2nc(C)cc(C)c2S(=O)(=O)c2ccccc2)c(C)c1`: in data set [1], the Ki is over 10000 nM.
`Cc1ccc(S(=O)(=O)c2ccc(Nc3c(C)cc(C)cc3C)nc2C)cc1` yielded a Ki in data set [1] of over 10000 nM.
In turn, `Cc1cc(C)c(Nc2nc(C)ccc2S(=O)(=O)c2ccc(OCc3ccccn3)cc2)c(C)c1` showed a Ki in data set [1] of 250 nM.
Compound `Cc1cc(C)c(Nc2nc(C)ccc2S(=O)(=O)c2ccc(OCc3ccccc3)cc2)c(C)c1` displayed a bioavailability in data set [2] of 18%. This compound also showed an AUC in data set [3] of 0.167 µM·h. In data set [1], the Ki came out at 32 nM. The clearance in data set [4] is 78.3 mL/min/kg. Besides, the peak concentration (Cmax) in data set [5] worked out at 42 nM. In data set [6], the half-life is 180 min. In data set [7], this compound registered a Vss of 10 L/kg.
On to `COC(=O)c1cccc(COc2ccc(S(=O)(=O)c3ccc(C)nc3Nc3c(C)cc(C)cc3C)cc2)c1`, for which, in data set [1], the affinity, expressed as Ki, was 49 nM.
